Only some compounds are listed: those with a hit (about 3% of all), similar ones and a draw of the others.
Hsp70 act: Hsp70 transcriptional activation, primary screen; HeLa Hsp70 promoter luciferase reporter, luminescence; scaled: vehicle 0, proteasome-inhibitor control 100%; activation, % at 10 µM; 200,000 tested, 0.04% active; AID 1203;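 active means activation above the mean across all tested compounds plus 3 SD, cutoff set per campaign, cut at about 5.5% in these data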;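 further: 100% = MG132 at 30 µM as the positive control and 0% = DMSO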
NPY-Y1 antag: NPY-Y1 (human) receptor antagonism | P25929 | HEK293-CNG Y1 cells, membrane potential fluorescence; NPY at EC95, then isoproterenol | inhibition, % at 3.6 µM | 200,000 tested, 1% active;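 active means inhibition above the campaign mean inhibition of all tested compounds plus 3 SD, cut at about 20% in these data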;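 further: 0% = DMSO wells given NPY plus isoproterenol and 100% = isoproterenol alone without NPY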
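Assay system: HEK293 cells with Y1 receptor plus CNG channel | Probe or stimulus: NPY (25 nM), isoproterenol (1 µM), Ro 20-1724 (25 µM) | Timing: Compound incubation 1 h at room temperature, readout 45 min post-stimulation | Measured by: Membrane-potential fluorescent dye readout | Benchmarks: High control isoproterenol alone, low control NPY with isoproterenol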
NPY-Y2 PAM-ag: potentiators or agonists of human neuropeptide Y receptor Y2 | 220,000 tested, 0.45% active | activation, % at 3.6 µM | P49146 | cells expressing NPY-Y2, potentiator/agonist read-out; in the data active means activation above about 27%;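 further: cells stimulated with NPY near EC25 plus isoproterenol at EC100; 0% = vehicle plus submaximal agonist and 100% = vehicle plus saturating agonist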
NPY Y2 blocker: NPY-Y2 (human) receptor antagonism | NPY-Y2 expressing cells, antagonist mode | inhibition, % at 2.7 µM | 140,000 tested, 0.99% active | AID 793; in the data active means inhibition above about 17%;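 further: 0% = vehicle with agonist challenge and 100% = reference antagonist with challenge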
Wee1 degr inh: human Wee1 degradation inhibition, primary screen. P30291. HeLa Luc-Wee1K328M stability, luciferase luminescence; 100% = proteasome inhibitor MG132 effect. reporter increase, % at 5 µM. 220,000 tested, 1.2% active. AID 1321;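 active means activation above the mean of all tested compounds plus 3 SD, set per screening run, cut at about 8.8% in these data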;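 further: cells exposed to compound for 20 h before luminescence read; 0% = DMSO alone and 100% = MG132 at 30 µM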
Target sequence (P30291 whole entry K328M): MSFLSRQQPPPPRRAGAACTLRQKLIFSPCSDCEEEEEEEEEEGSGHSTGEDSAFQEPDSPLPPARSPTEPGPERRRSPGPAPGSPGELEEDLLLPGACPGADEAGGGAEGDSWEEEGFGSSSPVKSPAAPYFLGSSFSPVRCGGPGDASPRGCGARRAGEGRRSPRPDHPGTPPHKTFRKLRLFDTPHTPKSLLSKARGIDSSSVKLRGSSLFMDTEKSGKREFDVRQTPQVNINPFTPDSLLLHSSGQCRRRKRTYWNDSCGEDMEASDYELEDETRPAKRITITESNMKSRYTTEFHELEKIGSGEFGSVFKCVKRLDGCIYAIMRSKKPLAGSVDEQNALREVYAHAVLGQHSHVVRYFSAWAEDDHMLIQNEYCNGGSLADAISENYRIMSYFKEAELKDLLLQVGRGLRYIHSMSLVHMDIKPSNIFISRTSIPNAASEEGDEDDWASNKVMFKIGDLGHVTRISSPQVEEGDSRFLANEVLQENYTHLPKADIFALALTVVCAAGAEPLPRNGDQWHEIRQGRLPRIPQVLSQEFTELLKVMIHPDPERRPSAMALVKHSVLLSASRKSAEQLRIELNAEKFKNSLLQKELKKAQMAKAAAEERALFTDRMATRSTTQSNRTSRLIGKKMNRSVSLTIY
NPY-Y1 PAM-ag: potentiators or agonists of human neuropeptide Y receptor Y1; P25929; NPY-Y1 expressing cells, potentiator/agonist activation; activation, % at 3.6 µM; 220,000 tested, 0.37% active; in the data active means activation above about 33%, passing the limit was not always enough;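 further: cells stimulated with NPY at EC10 then isoproterenol at EC100; 0% = low agonist plus stimulus and 100% = saturating agonist plus stimulus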
Numbers without * were called inactive; / = no result shown.

SMILES	Hsp70 act	NPY-Y1 antag	NPY-Y2 PAM-ag	NPY Y2 blocker	Wee1 degr inh	NPY-Y1 PAM-ag
CCNc1nc(OC)nc(SCC(N)=O)n1	0	-1	-28	3	2	-2
COC(=O)c1sc(NC(=O)c2ccc(Cn3cc(Cl)cn3)o2)c(C#N)c1C	0	-11	36*	-8	5	60*
C#CCOCCOCCOCCNc1nc(N2CCN(C(=O)[C@H]([C@@H](C)CC)n3cc([C@@H](N)CC(C)C)nn3)CC2)nc(N2CCN(C(=O)[C@H](CCCCN)n3cc([C@@H](N)CO)nn3)CC2)n1	0	1	4	/	9.2*	4
Cc1noc(C)c1C(=O)Nc1nc(C23CC4CC(CC(C4)C2)C3)cs1	0	-11	72*	0	0	45*
NC(Cc1c[nH]c2ccccc12)C(=O)NCc1ccco1 (stereo not given)	-1	-7	-5	/	-4	8
Cc1ccc(/C=C/C(=O)N2CCN(S(=O)(=O)/C=C/c3ccccc3)CC2)o1	/	/	-2	/	-1	9
N#Cc1c(NC(=O)C2CC(c3ccccc3Cl)=NO2)sc2c1CCC2 (stereo not given)	0	8	-26	15	-2	-34
COc1ccc(C(=O)C[n+]2cccc(C)c2C)cc1[N+](=O)[O-]	0	-1	2	/	11*	11
CN(Cc1nc(Cc2ccccc2F)no1)[C@@H]1CS(=O)(=O)C[C@H]1O	0	-7	-4	/	-1	15
Cc1nnc(-c2cnn(C)c2N)n1Cc1ccc2c(c1)OCO2	0	7	4	/	-2	-5
Cc1cc2nnc(SCc3ccccc3)n2c(N)n1	0	4	-1	2	3	16
COC(=O)CN1C(c2cccc(Cl)c2)=Nc2ccc(Cl)cc2C1c1ccccc1 (stereo not given)	0	39*	-21	28*	1	-43
O=C(c1ccccc1Nc1ccc(SC(F)F)cc1)N1CCCCCC1	0	9	-27	11	-1	7
CCOc1ccc(C(=O)Nc2cc(C)on2)cc1OCC	0	-1	5	0	1	-10
CSc1ccccc1NC(=O)c1cc(-c2cccs2)on1	0	2	1	9	9.4*	1
CC1CN(c2oc(COc3ccc(Cl)cc3Cl)nc2C#N)CC(C)O1 (stereo not given)	0	29*	-2	23*	1	-17
O=C(c1ccc(S(=O)(=O)N2CCOCC2)cc1)N(c1ccccn1)C1CCCCC1	/	/	1	/	-1	23
CC1=NN(c2ccccc2)C(=O)/C1=C\c1c(C)[nH]n(-c2ccccc2)c1=O	0	0	-4	-1	16*	-19
COc1cc(NC(=S)NC(=O)c2ccccc2F)ccc1NC(=O)c1ccco1	0	6	-9	1	-4	-41
O=C(c1sc2cc(F)ccc2c1Cl)N1CCN(c2ccccc2)CC1	0	-3	1	13	4	-3
CCCCC(CC)CNS(=O)(=O)c1ccc2c(c1)CCN2C(=O)CCC(=O)O (stereo not given)	0	-8	18	0	4	41*
COc1cccc2cc(C(C)OC(=O)Nc3ccc(C)cc3)oc12 (stereo not given)	0	5	-22	/	9.1*	-14
S=C(Nc1ccccc1)N1CCN(C/C=C/c2ccccc2)CC1	0	1	10	/	10*	3
Cn1c(C(O)C(O)c2ccccc2)nc2ccccc21 (stereo not given)	0	-5	6	/	2	9
O=[N+]([O-])c1cccc(S(=O)(=O)Nc2nc3ccccc3nc2Nc2cccc(S(=O)(=O)N3CCCCC3)c2)c1	0	0	3	-1	1	5
SMILES	Hsp70 act	NPY-Y1 antag	NPY-Y2 PAM-ag	NPY Y2 blocker	Wee1 degr inh	NPY-Y1 PAM-ag
Cc1cc(OCC(O)CNC(C)(C)C)ccc1Cl (stereo not given)	0	-14	102*	/	-4	110*
N=c1c2c(-c3ccccc3)c(-c3ccccc3)oc2ncn1CCCN1CCOCC1	0	21*	-7	27*	2	-93
CCc1nc2ccc(F)cc2c(C(=O)NC2CCCCC2C)c1C (stereo not given)	0	35*	-53	29*	-1	-82
COc1ccccc1NC(=S)Nc1cccc2cnccc12	0	-14	89*	-3	-1	66*
Cc1nnc(SCC(=O)NCc2ccc(Cl)cc2)[nH]c1=O	0	1	-2	4	-4	3
COc1cc(/C=C2\COC/C(=C\c3cc(OC)c(OC)c(OC)c3)C2=O)cc(OC)c1OC	/	/	-5	/	127*	-11
CCOc1ccccc1NC(=O)C1C2C=CC(C2)C1C(=O)O (stereo not given)	0	-3	-6	2	-2	-7
COc1cc(OC)cc(C(=O)NCCCN2CCN(CCCNC(=O)c3cc(OC)cc(OC)c3)CC2)c1	0	1	-4	1	-4	1
COc1ccc(C(=O)C2CCCN(C(=O)c3ccoc3C)C2)cc1F (stereo not given)	/	/	8	/	0	25
O=C(NNC(=S)NCc1ccccc1)c1ccc2c(c1)OCO2	0	10	-19	7	3	-13
CC(C)(C)NC(=O)NC(=O)COc1ccc(Br)cc1Br	0	0	-8	2	9.8*	-7
COc1ccc(CCN(C(=S)Nc2ccccc2)C2CC(=O)N(c3ccccc3)C2=O)cc1 (stereo not given)	0	-2	37*	-4	-1	37
COc1ccc(C)cc1-n1c(SCC(=O)Nc2cc(C)on2)nc2sc(C)c(C)c2c1=O	0	-9	-6	0	-1	-7
O=C(O)CNC(=S)N(Cc1ccccc1)Cc1cccs1	1	8	0	/	-3	-3
COc1ccc(NC(=O)CCN2C(=O)c3ccncc3C2=O)cc1OC	/	/	-7	/	0	22
Cc1ccc(S(=O)(=O)N2CCCC2)cc1[N+](=O)[O-]	0	0	7	1	-2	15
COc1cccc(CNc2cc(CSc3ccc(Cl)cc3)nc(C)n2)c1	0	21*	-12	21*	1	-58
Cc1ncsc1C(=O)Nc1nc2c(s1)CC(C)CC2 (stereo not given)	0	-3	8	0	9.6*	-12
CCOC(=O)c1ccccc1NC(=O)C(C)Oc1ccccc1 (stereo not given)	0	-6	1	2	9.7*	-19
CCS(=O)(=O)N1Cc2ccccc2CC1C(=O)Nc1nc2ccc(C)cc2s1 (stereo not given)	0	-9	31*	-4	1	46*

Compound activity as filed in PubChem.
